According to ChEMBL document CHEMBL1148164, “Cytotoxicity of artemisinin-related endoperoxides to Ehrlich ascites tumor cells” (J Nat Prod, 1993):

Columns and labels:
[1] = Cytotoxicity against mouse EAC after 3 days by MTT assay; type: functional, cell-based; details: Ehrlich, 72 h
Outline: (§1)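 Exponentially growing EAT cells (>95% trypan-blue viable; RPMI 1640, 10% heat-inactivated FCS) at 400 cells/well were exposed to compounds for 2 h at 37°, 5% CO2 (final DMSO 0.25%). Cells were washed 3×, then grown 3 days. MTT (5 mg/ml in PBS) was added for 3 h 45 min, formazan was dissolved in DMSO, and A520 was read. Survival is relative to untreated, medium-blank corrected. Three separate experiments.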

[2] = Cell cycle arrest in mouse EAC assessed as accumulation at S phase by FACS analysis; type: functional, cell-based; parameters: concentration or dose not given beside the values; details: Ehrlich
[3] = Cytotoxicity against mouse EAC at >125 uM after 3 days by MTT assay; type: functional, Ehrlich; outline: as §1
[4] = Cytotoxicity against mouse EAC at >175 uM after 3 days by MTT assay; type: functional, Ehrlich; outline: as §1
[5] = Cytotoxicity against mouse EAC at >500 uM after 3 days by MTT assay; type: functional, Ehrlich; outline: as §1
[6] = Cytotoxicity against mouse EAC at >50 uM after 3 days by MTT assay; type: functional, Ehrlich
Outline: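 EAT cells grown in suspension in RPMI 1640 with 10% heat-inactivated FCS, streptomycin and penicillin, 37°, 5% CO2; exponential cells, viability >95%. 400 cells/well exposed 2 h at 37° (final DMSO 0.25%), washed 3×, regrown 3 days. MTT 3 h 45 min, formazan in DMSO, A520; survival versus untreated controls. Triplicate separate experiments, mean ± SD.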

Row | SMILES | IC50 [1] [µM] | IC80 [1] [µM] | Activity [2] [%] | Activity [3] [%] | Activity [4] [%] | Activity [5] [%] | Activity [6] [%]
1 | CC(=O)[C@@H]1CC[C@@H](C)[C@@H]2CC[C@@]3(C)OO[C@@]12[C@H](OC=O)O3 | 91 | 156 | – | – | – | – | –
2 | C[C@H]1[C@H](O[C@@H]2O[C@@H]3O[C@@]4(C)CC[C@H]5[C@H](C)CC[C@@H]([C@H]2C)[C@@]35OO4)O[C@@H]2O[C@@]3(C)CC[C@H]4[C@H](C)CC[C@@H]1[C@@]24OO3 | 1.4 | 2.4 | – | – | – | – | –
3 | C=C1[C@@H](OO)O[C@@H]2O[C@]3(C)CC[C@H]4[C@H](C)CC[C@@H]1[C@@]24OO3 [HYDROPEROXYARTEMISITENE] | 37.8 | 59.2 | – | – | – | – | –
4 | CO[C@H]1O[C@@H]2O[C@@]3(C)CC[C@H]4[C@H](C)CC[C@@H]([C@H]1C)[C@@]24OO3 [ARTEMETHER] | 14.3 | > 125 | 63 | 26.7 | – | – | –
5 | C[C@@H]1CC[C@@H]2[C@]34OO[C@](C)(CC[C@@H]13)O[C@H]4OC(=O)[C@]2(C)O | 48.7 | 125 | – | – | – | – | –
6 | C=C(C(=O)O)[C@@H]1CC[C@@H](C)[C@@H]2CCC(C)=C[C@@H]21 [ARTEMISINIC ACID] | > 175 | > 175 | – | – | 100 | – | –
7 | C[C@@H]1CC[C@H]2[C@@H](C)C(=O)O[C@@H]3O[C@@]4(C)CC[C@@H]1[C@]32OO4 [ARTEMISININ] | 29.8 | 346 | 63 | – | – | – | –
8 | C[C@@H]1[C@H](OCc2ccc(C(=O)O)cc2)O[C@@H]2O[C@@]3(C)CC[C@@H]4[C@@H](C)CC[C@@H]1[C@]24OO3 [ARTELINIC ACID] | 16.1 | 103 | 63 | – | – | – | –
9 | C[C@H]1[C@H](OC(=O)CCC(=O)O)O[C@@H]2O[C@@]3(C)CC[C@H]4[C@H](C)CC[C@@H]1[C@@]24OO3 [SODIUM ARESUNATE] | 19.9 | 53.6 | – | – | – | – | –
10 | CC(C)C12C=CC(C)(CC1)OO2 (stereo not drawn) [ASCARIDOLE] | > 500 | > 500 | – | – | – | 74.8 | –
11 | CC(=O)[C@@H]1CC[C@@H](C)[C@@H]2CC[C@@]3(C)OO[C@@]12C(=O)O3 | > 175 | > 175 | – | – | 98.1 | – | –
12 | C=C1C(=O)O[C@@H]2/C=C(\C)CC/C=C(/C)C[C@@H](OC(=O)/C(=C/CO)CO)[C@@H]12 [EUPATORIOPICRIN] | 5.7 | 13.4 | – | – | – | – | –
13 | C[C@@H]1CC[C@@H]2[C@]34OO[C@@](C)(CC[C@@H]13)O[C@H]4OC(=O)[C@@]2(C)O | > 125 | > 125 | – | 98.8 | – | – | –
14 | CC1=CO[C@@H]2O[C@]3(C)CC[C@H]4[C@H](C)CC[C@@H]1[C@@]24OO3 [ANHYDRODIHYDROARTEMISININ] | 29.2 | 207 | – | – | – | – | –
15 | C=C1[C@@H](OOCC)O[C@@H]2O[C@]3(C)CC[C@H]4[C@H](C)CC[C@@H]1[C@@]24OO3 [ETHYLPEROXYARTEMISITENE] | 11.5 | 38.3 | – | – | – | – | –
16 | C=C1C(=O)O[C@@H]2O[C@@]3(C)CC[C@H]4[C@H](C)CC[C@@H]1[C@@]24OO3 [ARTEMISITENE] | 6.8 | 16 | – | – | – | – | –
17 | COc1cccc2c1C(=O)c1c(O)c3c(c(O)c1C2=O)C[C@@](O)(C(=O)CO)C[C@@H]3O[C@H]1C[C@H](N)[C@H](O)[C@H](C)O1 [DOXORUBICIN] | 0.35 | 1 | – | – | – | – | –
18 | CCO[C@H]1O[C@@H]2O[C@@]3(C)CC[C@H]4[C@H](C)CC[C@@H]([C@H]1C)[C@@]24OO3 [ARTEMOTIL] | 13.1 | 212 | 63 | – | – | – | –
19 | C[C@H]1[C@@H](OCc2ccc(C(=O)O)cc2)O[C@@H]2O[C@]3(C)CC[C@H]4[C@H](C)CC[C@@H]1[C@@]24OO3 [SODIUMARTELINATE] | 12.2 | 47.9 | 63 | – | – | – | –
20 | C[C@H]1[C@@H](O)O[C@@H]2O[C@@]3(C)CC[C@H]4[C@H](C)CC[C@@H]1[C@@]24OO3 [ARTENIMOL] | 83.4 | 233 | – | – | – | – | –
21 | C=C1C(=O)O[C@@]23[C@H]1CC[C@@H](C)[C@@H]2CC[C@@]1(C)O[C@@H]31 [ARTEANNUIN B] | 47 | > 50 | – | – | – | – | 44.8
